Experimental data of several laboratories.
Compare with care: the assays were run in different laboratories.
Target: Uncharacterized serine/threonine-protein kinase SBK3 (SBK3, Homo sapiens, UniProt P0C264)
Sequence (P0C264 1-359, as in one of the studies): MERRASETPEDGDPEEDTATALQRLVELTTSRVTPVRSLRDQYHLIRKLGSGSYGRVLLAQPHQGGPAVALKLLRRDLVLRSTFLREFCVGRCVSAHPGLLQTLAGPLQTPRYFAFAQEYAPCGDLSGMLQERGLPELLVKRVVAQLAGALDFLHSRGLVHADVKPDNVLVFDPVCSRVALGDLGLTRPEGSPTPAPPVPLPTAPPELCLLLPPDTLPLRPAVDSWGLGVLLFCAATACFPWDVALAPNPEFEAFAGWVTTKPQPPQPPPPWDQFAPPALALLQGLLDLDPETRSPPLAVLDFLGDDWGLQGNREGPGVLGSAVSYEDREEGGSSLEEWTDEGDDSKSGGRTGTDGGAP

SMILES	assay	conditions	remaining binding [%]
CN(CCCC(F)(F)F)c1nccc(-c2cnn3ncccc23)n1	binding	1 µM	42
O=S(=O)(NC1CCC(c2cc(F)ccc2F)(S(=O)(=O)c2ccc(Cl)cc2)CC1)C(F)(F)F (centres unmarked)	cell-free assay, competition with immobilised ligand	1 µM	93
O=C(c1ccc(Nc2ncc(Cl)c(-c3ccc(Cl)s3)n2)cc1)N1CCC(N2CCCC2)CC1	binding, competition with immobilised ligand	1 µM	62
CCCCN(CCCC)C(=O)CN1C[C@@H](c2cc(OC)c3c(c2)OCO3)[C@H](C(=O)O)[C@H]1CC(C)(C)CCC	cell-free assay, competition with immobilised ligand	1 µM	100
COc1cnc(Nc2cccc(S(N)(=O)=O)c2)nc1N1CCN(c2ccccc2)CC1	binding, competition with immobilised ligand	1 µM	100
N[C@@H]1CCN(c2nccc(-c3cnn4ncccc34)n2)C1	binding	1 µM	100
C=CC(=O)N1CCC(C(=O)NCC(=O)N2CCN(c3nc(-c4cnc(N)nc4C(F)F)nc(N4CCOCC4)n3)CC2)CC1	binding, competition with immobilised ligand	1 µM	87
CS(=O)(=O)c1cc(C2(NC(=O)c3cncc4c3cnn4-c3ccc(F)cc3)CC2)ccn1	cell-free assay, competition with immobilised ligand	1 µM	100
O=C(Nc1c[nH]nc1C(=O)NC1CCNCC1)c1cc(F)cc(F)c1	binding, competition with immobilised ligand	1 µM	100
F[C@@H]1CCN(c2nccc(-c3cnn4ncccc34)n2)C1	binding	1 µM	100
CC(=O)C1=C(C)N(c2cccc(C(F)(F)F)c2)C(=O)N[C@@H]1c1ccc(C#N)nc1	cell-free assay, competition with immobilised ligand	1 µM	100
Cc1cnn2ncc(-c3ccnc(N(C)C)n3)c2c1	binding	1 µM	26
COc1ncc2cc3ccccc3nc2c1C#N	cell-free assay, competition with immobilised ligand	5 µM	100
C[C@@H]1CCN(c2nccc(-c3cnn4ncccc34)n2)C1	binding	1 µM	99
CCN1CCN(Cc2ccc(C(=O)Nc3ccc(C)c(Oc4ccc5c(c4)CC(=O)N5)c3)cc2C(F)(F)F)CC1	binding, competition with immobilised ligand	1 µM	100
CN(C)C(=O)Cn1cc(-c2nc([C@@](C)(c3ccc(-c4cnc(N)nc4)cc3)C3CC3)no2)cn1	cell-free assay, competition with immobilised ligand	1 µM	71
O=C(NCCCN1CCOCC1)c1ccc(Nc2nccc(-c3cc4ccccc4s3)n2)cc1	binding, competition with immobilised ligand	1 µM	91
O=C(N[C@H]1CCCCC/C=C\C2C[C@@]2(C(=O)O)NC(=O)[C@@H]2C[C@@H](Oc3ccncc3)CN2C1=O)OC1CCCC1 (some centres unmarked)	binding, competition with immobilised ligand	1 µM	79
C[C@@H](c1ccc(-n2cnc3c(N)ncnc32)cc1)N1CCc2nn(C)c(Cc3ccccc3)c2C1=O	binding, competition with immobilised ligand	0.1 µM	99
Cc1cnc(Nc2ccc(C(=O)N3CCC(N4CCCC4)CC3)cc2)nc1-c1cc2ccccc2s1	binding, competition with immobilised ligand	1 µM	46
